Results: article PMC9382663 (Nature, 2022)
Where no end group is shown, it is not given here. [ ]: non-standard residue; d: D form. pS = N[C@@H](COP(=O)(O)O)C(=O)O

Tests used:
[1] = test system: experimental autoimmune encephalomyelitis (EAE); assay: EAE after peptide immunization; type: in vivo, SJL/J mice; settings: spinal cord histology, day 50; vs. scrambled peptide
EBNA1AA386–405 = assay: Mouse plasma IgG ELISA against EBNA1 peptide; type: in vivo, SJL/J mice; settings: immunized mice, plasma 1:100
GlialCAM ICD = assay: Mouse plasma IgG ELISA against GlialCAM ICD; type: in vivo, SJL/J mice; settings: immunized mice, plasma 1:100
[2] = test system: splenocytes and lymph node cells; assay: T cell proliferation by 3H-thymidine incorporation; type: cell-based, mouse; settings: cells pooled from n=10 immunized mice
[3] = test system: mouse splenocytes and lymph node cells; assay: Cytokine ELISA in cell culture supernatant; type: cell-based; settings: cells of immunized mice re-stimulated with peptide
[4] = test system: plasma antibody reactivity against EBNA1AA386–405; assay: Plasma ELISA with blocking of plasma IgG; type: binding, human; settings: blocking peptide 10 μg/ml, 2 h RT; nine high-reactivity MS samples
In short: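 384-well plates are coated overnight at 4°C with recombinant Protein G (2μg/ml) and washed 6x with PBST. Plasma (1:100) is bound overnight at 4°C, washed again, then blocked 2 h at RT with 10μg/ml peptide (scrambled control, EBNA1 AA386–405 or GlialCAM AA370–389 pSer376). Read-out is OD 450 nm normalized to the unblocked sample, with quadruplicate wells.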

[5] = molecular target: unmutated ancestor of MS39p2w174 (germline) (human); assay: BLI
[6] = molecular target: T1, biotinylated GlialCAM_(AA370–389 pSer376 pSer377) peptide (human) (UniProt Q14CZ8); assay: BLI
T1 sequence (peptide): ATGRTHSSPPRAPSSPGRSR

[7] = molecular target: T2, biotinylated GlialCAM_(AA370–389 pSer376) peptide (human) (UniProt Q14CZ8); assay: BLI
T2 sequence (peptide): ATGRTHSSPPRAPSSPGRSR

[8] = molecular target: GlialCAM protein (bio-layer interferometry) (Homo sapiens, UniProt Q14CZ8); assay: BLI
[9] = molecular target: T3, biotinylated native GlialCAM_(AA370–389) peptide (Homo sapiens, UniProt Q14CZ8); assay: BLI
T3 chain: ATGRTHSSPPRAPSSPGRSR

[10] = molecular target: EBNA1 full-length protein AA1–641 (Epstein-Barr virus, strain ; …, UniProt P03211); assay: BLI
[11] = molecular target: T4, biotinylated EBNA1_(AA386–405) peptide (Epstein-Barr virus, sequence as B95-8); assay: BLI
T4 chain: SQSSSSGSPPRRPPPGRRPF

[12] = molecular target: actin filament associated protein 1 (AFAP1) on the HuProt microarray (Homo sapiens (Human)., UniProt Q8N556); assay: peptide or protein array
[13] = molecular target: T5, EBNA1_(AA386–405) 20mer peptide (Epstein-Barr virus); assay: ELISA
T5 chain: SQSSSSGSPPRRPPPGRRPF

Sequence of EBNA1 full-length protein AA1–641 (P03211 whole entry, the tested form may be a part): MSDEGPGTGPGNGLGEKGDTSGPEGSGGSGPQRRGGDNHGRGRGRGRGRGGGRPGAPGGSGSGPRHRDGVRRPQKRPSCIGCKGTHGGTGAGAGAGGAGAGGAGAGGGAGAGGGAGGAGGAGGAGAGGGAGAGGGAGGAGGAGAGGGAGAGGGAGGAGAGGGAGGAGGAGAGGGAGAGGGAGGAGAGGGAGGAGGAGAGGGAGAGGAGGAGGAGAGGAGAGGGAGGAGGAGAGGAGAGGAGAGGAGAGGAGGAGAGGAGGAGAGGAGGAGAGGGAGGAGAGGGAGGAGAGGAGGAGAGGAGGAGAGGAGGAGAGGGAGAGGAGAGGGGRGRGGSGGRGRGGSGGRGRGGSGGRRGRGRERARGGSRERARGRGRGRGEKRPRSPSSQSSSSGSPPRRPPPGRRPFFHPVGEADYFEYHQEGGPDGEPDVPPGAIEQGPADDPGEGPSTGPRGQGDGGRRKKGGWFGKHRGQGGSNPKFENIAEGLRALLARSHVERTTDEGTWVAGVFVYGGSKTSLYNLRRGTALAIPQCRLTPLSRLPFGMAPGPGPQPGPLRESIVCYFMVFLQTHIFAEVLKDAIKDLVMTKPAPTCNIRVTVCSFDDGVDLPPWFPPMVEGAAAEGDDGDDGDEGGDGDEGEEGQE
Sequence of actin filament associated protein 1 (AFAP1) on the HuProt microarray (Q8N556 whole entry, the tested form may be a part): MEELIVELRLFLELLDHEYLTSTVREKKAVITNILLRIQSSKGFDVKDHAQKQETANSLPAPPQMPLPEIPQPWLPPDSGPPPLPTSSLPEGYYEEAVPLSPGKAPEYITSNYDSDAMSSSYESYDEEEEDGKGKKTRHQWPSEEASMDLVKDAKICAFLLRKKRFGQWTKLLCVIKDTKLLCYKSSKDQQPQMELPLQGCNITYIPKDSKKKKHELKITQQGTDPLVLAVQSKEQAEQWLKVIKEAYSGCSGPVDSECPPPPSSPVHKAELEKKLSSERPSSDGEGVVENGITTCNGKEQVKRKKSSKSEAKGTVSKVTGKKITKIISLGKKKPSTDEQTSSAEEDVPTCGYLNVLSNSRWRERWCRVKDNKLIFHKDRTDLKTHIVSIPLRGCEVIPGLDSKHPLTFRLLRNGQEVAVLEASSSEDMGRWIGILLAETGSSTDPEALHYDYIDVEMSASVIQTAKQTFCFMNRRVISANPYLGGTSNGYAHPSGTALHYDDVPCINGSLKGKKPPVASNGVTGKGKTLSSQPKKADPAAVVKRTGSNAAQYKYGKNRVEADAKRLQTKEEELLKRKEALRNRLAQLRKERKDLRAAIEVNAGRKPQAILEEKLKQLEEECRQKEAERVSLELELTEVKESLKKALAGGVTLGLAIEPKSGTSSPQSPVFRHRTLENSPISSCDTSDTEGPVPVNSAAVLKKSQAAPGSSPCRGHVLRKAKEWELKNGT

SQSSSSGSPPRRPPPGRRPF [EBNA1AA386–405]
CNS immune cell infiltration (H&E) [1]: enhanced CNS immune cell infiltration
demyelination (Luxol Fast Blue) [1]: enhanced
plasma IgG response to EBNA1AA386–405 (EBNA1AA386–405): robust antibody responses
plasma IgG response to GlialCAM ICD (GlialCAM ICD): robust antibody responses
CD4+ T cell response [2]: strong CD4+ T cell response
IL-17 secretion [3]: suppressed
secretion of IFN-γ, TNF, IL-12, IL-6 and IL-10 [3]: stimulated the secretion

GlialCAMAA370–389 pSer376: GlialCAM 20mer peptide phosphorylated at Ser376 (ATGRTH[pS]SPPRAPSSPGRSR)
blocking of anti-EBNA1AA386–405 plasma reactivity [4]: inhibition

B1: GlialCAM protein (bio-layer interferometry) (natural protein)
chain: VNITSPVRLIHGTVGKSALLSVQYSSTSSDRPVVKWQLKRDKPVTVVQSIGTEVIGTLRPDYRDRIRLFENGSLLLSDLQLADEGTYEVEISITDDTFTGEKTINLTVDVPISRPQVLVASTTVLELSEAFTLNCSHENGTKPSYTWLKDGKPLLNDSRMLLSPDQKVLTITRVLMEDDDLYSCMVENPISQGRSLPVKITVYRRSSLYIILSTGGIFLLVTLVTVCACWKPSKRKQKKLEKQNSLEYMDQNDDRLKPEADTLPRSGEQERKNPMALYILKDKDSPETEENPAPEPRSATEPGPPGYSVSPAVPGRSPGLPIRSARRYPRSPARSPATGRTHSSPPRAPSSPGRSRSASRTLRTAGVHIIREQDEAGPVEISA
Kd [5]: 10.5 nM

B2: mAb MS39p2w174 (antibody, V domains shown)
VH: QVQLVESGGGLVKPGGSLRLSCVSSGFTFSNYWMSWVRQAPGGGLEWVANINQDGSEKYYVDSVKGRFTSSRDNTKNSLFLQLNSLRAEDTGIYYCTRDPPYFDNWGQGTLVTVSS
VL: DVVLTQSPLSLPVILGQPASISCRSSQSLVYSDGRTYLNWFQQRPGQSPRRLIYKISKRDSGVPERFSGSGSGTDFTLEISRVEAEDVGIYYCMQGSHWPVTFGQGTKVEIK
Kd [6]: 3.73 nM
Kd [7]: 6.1 nM
Kd [8]: 0.19 nM
Kd [9]: 302 nM
Kd [10]: 1.99 nM
Kd [11]: 2.67 nM
binding result [12]: binds
binding result [13]: binds
